In test [1] the test system is HL-60. In words: Cytotoxicity against human HL60 cells after 3 days by XTT assay. As to conditions: HL-60, 72 h. It counts as functional, cell-based. In short, it runs like this: (§1)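 Suspension-grown cell lines, 3-day compound incubation; viability read by XTT metabolic assay; IC50 averaged from four independent experiments.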
The test system of test [2] is HCT-116. Nature of the test: Cytostatic activity against human HCT116 cells after 5 days by SRB assay. In kind it is functional. As to conditions: HCT-116, 120 h. The essentials: (§2)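 Cells seeded per line density, overnight at 37 °C; day-zero plate TCA-fixed. 5-fold serial dilutions added, 5-day incubation; TCA fixation, 0.057% SRB in 1% acetic acid 30 min, dye dissolved in 10 mM Tris pH 10.5, A500. Growth relative to day-zero and untreated; GIC50 from sigmoidal dose–response fit; mean of two independent experiments.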

Test [3] deals with A549. Nature of the test: Cytostatic activity against human A549 cells after 5 days by SRB assay. It counts as functional. The conditions noted are these: A549, 120 h. In short, it runs like this:
as §2

The test system of test [4] is BT-549. In words: Cytostatic activity against human BT549 cells after 5 days by SRB assay. As to conditions: BT-549, 120 h. It counts as functional. In short, it runs like this: as §2
The test system of test [5] is PC-3. Nature of the test: Cytostatic activity against human PC3 cells after 5 days by SRB assay. It counts as functional. The conditions noted are these: PC-3, 120 h. The essentials: as §2
The nature of test [6]: Cytostatic activity against human Hs578 cells after 5 days by SRB assay. It counts as functional. The conditions noted are these: Hs578, 120 h. In short, it runs like this:
as §2

For test [7], the system named is MT4. Nature of the test: Cytostatic activity against human MT4 cells after 5 days by SRB assay. The conditions noted are these: MT4, 120 h. In kind it is functional.
Test [8] concerns CCRF-CEM. In words: Cytotoxicity against human CCRF-CEM cells after 3 days by XTT assay. In kind it is functional, cell-based. As to conditions: 72 h. In short, it runs like this:
as §1

Test [9] has as its system NCI-H23. Nature of the test: Cytostatic activity against human NCI-H23 cells after 5 days by SRB assay. It counts as functional. The conditions noted are these: NCI-H23, 120 h. In short, it runs like this: as §2
Test [10] deals with Adenosine kinase (Homo sapiens, UniProt P55263). In words: Inhibition of human ADK using [3H]-adenosine by scintillation counting.
A short description of test [11]: Cytotoxicity against human HeLaS3 cells after 3 days by XTT assay. In kind it is functional, cell-based. As to conditions: HeLa S3, 72 h. The essentials: as §1
Test [12] relates to BJ. In words: Cytotoxicity against human BJ cells after 3 days by MTT assay. It counts as cell-based. As to conditions: 72 h.
In test [13] the test system is BT-549. In words: Cytotoxicity against human BT549 cells after 3 days by MTT assay. It counts as functional, cell-based. As to conditions: BT-549, 72 h.
Test [14] relates to HT-29. Nature of the test: Cytotoxicity against human HT-29 cells after 3 days by MTT assay. It counts as functional, cell-based. The conditions noted are these: HT-29, 72 h.
For test [15], the system named is MCF7. In words: Cytotoxicity against human MCF7 cells after 3 days by MTT assay. As to conditions: MCF7, 72 h. In kind it is functional, cell-based.
The test system of test [16] is EL4. Nature of the test: Cytotoxicity against mouse EL4 cells after 3 days by MTT assay. In kind it is functional, cell-based. The conditions noted are these: EL4, 72 h.
Test [17] has as its system LNCaP. Nature of the test: Cytotoxicity against human LNCAP cells after 3 days by MTT assay. In kind it is functional, cell-based. The conditions noted are these: 72 h.
A short description of test [18]: Cytotoxicity against mouse P388D1 cells after 3 days by MTT assay. In kind it is functional, cell-based. As to conditions: P388D1, 72 h.
Test [19] concerns MDA-MB-231. In words: Cytotoxicity against human MDA-MB-231 cells after 3 days by MTT assay. It counts as functional, cell-based. The conditions noted are these: MDA-MB-231, 72 h.
Test [20] has as its system C6. Nature of the test: Cytotoxicity against rat C6 cells after 3 days by MTT assay. In kind it is functional, cell-based. As to conditions: C6, 72 h.
Test [21] can be described thus: Cytotoxicity against human CEM-DNR-bulk cells after 3 days by MTT assay. It counts as functional, cell-based. As to conditions: 72 h.
For test [22], the system named is SK-MEL-2. In words: Cytotoxicity against human SK-MEL-2 cells after 3 days by MTT assay. In kind it is functional, cell-based. As to conditions: SK-MEL-2, 72 h.
Test [23] deals with BV-173. In words: Cytotoxicity against human BV173 cells after 3 days by MTT assay. It counts as functional, cell-based. The conditions noted are these: BV-173, 72 h.
Test [24] can be described thus: Cytotoxicity against human NCI-H146 cells after 3 days by MTT assay. As to conditions: NCI-H146, 72 h. In kind it is functional, cell-based.
The test system of test [25] is K562. In words: Cytotoxicity against human paclitaxel resistant K562 cells after 3 days by MTT assay. In kind it is functional, cell-based. As to conditions: K562, 72 h.
In test [26] the test system is CT26. In words: Cytotoxicity against mouse CT26 cells after 3 days by MTT assay. It counts as functional, cell-based. As to conditions: CT26, 72 h.
In test [27] the test system is L1210. Nature of the test: Cytotoxicity against mouse L1210 cells after 3 days by MTT assay. In kind it is functional, cell-based. The conditions noted are these: L1210, 72 h.
In test [28] the test system is K562. In words: Cytotoxicity against human K562 cells after 3 days by MTT assay. It counts as functional, cell-based. The conditions noted are these: K562, 72 h.
In test [29] the test system is SK-OV-3. Nature of the test: Cytotoxicity against human SKOV3 cells after 3 days by MTT assay. It counts as functional, cell-based. The conditions noted are these: SK-OV-3, 72 h.
The subject of test [30] is HPAC. Nature of the test: Cytotoxicity against human HPAC cells after 3 days by MTT assay. In kind it is functional, cell-based. The conditions noted are these: 72 h.
For test [31], the system named is HeLa. In words: Cytotoxicity against human HeLa cells after 3 days by MTT assay. In kind it is functional, cell-based. The conditions noted are these: 72 h.
Test [32] is described as follows: Cytotoxicity against human MES-SA cells after 3 days by MTT assay. It counts as functional, cell-based. The conditions noted are these: 72 h.
Test [33] in a line: Cytotoxicity against human U87MG cells after 3 days by MTT assay. In kind it is functional, cell-based, U-87MG ATCC. As to conditions: U-87 MG, 72 h.
For test [34], the system named is SK-N-AS. Nature of the test: Cytotoxicity against human SK-N-AS cells after 3 days by MTT assay. As to conditions: 72 h. It counts as functional, cell-based.
In test [35] the test system is HCT-15. Nature of the test: Cytostatic activity against human HCT15 cells after 5 days by SRB assay. The conditions noted are these: HCT-15, 120 h. In kind it is functional. In short, it runs like this:
as §2

Test [36] has as its system DU-145. Nature of the test: Cytostatic activity against human DU145 cells after 5 days by SRB assay. In kind it is functional. The conditions noted are these: DU-145, 120 h. In short, it runs like this:
as §2

The structures appear in SMILES notation.

Sequence of Adenosine kinase (P55263 whole entry): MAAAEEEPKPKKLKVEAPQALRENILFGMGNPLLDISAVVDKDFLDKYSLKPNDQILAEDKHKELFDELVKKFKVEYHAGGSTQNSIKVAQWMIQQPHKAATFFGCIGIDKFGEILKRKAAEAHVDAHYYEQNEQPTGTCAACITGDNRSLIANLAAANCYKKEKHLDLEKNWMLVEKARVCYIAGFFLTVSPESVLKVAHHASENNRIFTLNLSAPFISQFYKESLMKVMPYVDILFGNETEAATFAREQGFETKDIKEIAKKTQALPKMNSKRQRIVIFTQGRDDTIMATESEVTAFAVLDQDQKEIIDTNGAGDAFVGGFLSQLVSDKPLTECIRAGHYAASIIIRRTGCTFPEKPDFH

For the compound `Nc1ncnc2c1c(-c1cc3ccccc3o1)cn2[C@@H]1O[C@H](CO)[C@@H](O)[C@H]1O`, the IC50 in [1] was greater than 10000 nM; in test [8], 3950 nM; in test [10], greater than 10000 nM; in [11] it was greater than 10000 nM. Moreover, the GI50 in [2] is 3740 nM; in test [3], 7020 nM; in [4], greater than 10000 nM; in test [5], 6290 nM; in [6] it was 6730 nM; in test [7], 4800 nM. The compound also showed a GI50 in test [9] of 5400 nM.
Turning to `COc1cccc2c1C(=O)c1c(O)c3c(c(O)c1C2=O)C[C@@](O)(C(=O)CO)C[C@@H]3O[C@H]1C[C@H](N)[C@H](O)[C@H](C)O1` [DOXORUBICIN], the GI50 in [2] amounted to 11 nM; in test [3] it was 16 nM; in [4], 10 nM; in [5], 21 nM; in test [6] it was 6 nM; in test [9] it was 5 nM.
As to `Nc1ccn([C@@H]2O[C@H](CO)[C@@H](O)C2(F)F)c(=O)n1` [GEMCITABINE], the IC50 worked out at 9880 nM in test [12]; 8 nM in [13]; 1530 nM in [14]; 149 nM in test [15]; 7 nM in [16]; 512 nM in test [17]. Further, the 50% inhibitory concentration (IC50) in test [18] worked out at 19 nM; in test [19], 245 nM; in test [20], 504 nM; in test [21], 22 nM; in test [22], 7110 nM; in test [23] it was 1 nM. Moreover, the IC50 is 2780 nM in [24]; 6 nM in [25]; 6 nM in test [26]; 7 nM in test [27]; 718 nM in [28]; greater than 10000 nM in [29]. Also, the IC50 amounted to 73 nM in test [30]; 4120 nM in [31]; 5 nM in test [32]; 1490 nM in test [33]; 1100 nM in [34].
Regarding `Nc1ncnc2c1c(-c1cc[nH]n1)cn2[C@@H]1O[C@H](CO)[C@@H](O)[C@H]1O`, the IC50 is greater than 20000 nM in [1], 130 nM in test [8], greater than 10000 nM in test [10] and 690 nM in [11]. In addition, the GI50 in [2] was 18 nM; in [5] it was 15 nM; in [6], 8 nM; in [7] it was 18 nM; in test [9], 35 nM.
Consider `Nc1ncnc2c1ccn2[C@@H]1O[C@H](CO)[C@@H](O)[C@H]1O` [TUBERCIDIN], for which the GI50 in [2] was 1 nM; in test [3] it was 1 nM; in [5] it was 48 nM; in test [6] it was 98 nM; in test [7], 21 nM; in test [35], 11 nM. For the same compound, the GI50 in test [9] came to 11 nM; in [36] it was 18 nM.
`Nc1ncnc2c1c(-c1ccc3ccccc3c1)cn2[C@@H]1O[C@H](CO)[C@@H](O)[C@H]1O`: the IC50 in [1] is greater than 10000 nM; in test [8], greater than 10000 nM; in test [10] it was greater than 5000 nM; in test [11] it was greater than 10000 nM. Besides, the GI50 in test [2] turned out to be 5670 nM; in test [6] it was 2160 nM; in test [9] it was 5350 nM; in test [36], 1050 nM.
`Nc1ncnc2c1c(-c1c[nH]nn1)cn2[C@@H]1O[C@H](CO)[C@@H](O)[C@H]1O`: the IC50 in test [1] turned out to be 310 nM; in test [8] it was 60 nM; in test [11] it was 90 nM. Moreover, the GI50 was determined as 4 nM in [2]; 5 nM in test [5]; 3 nM in test [6]; 18 nM in [7]; 4 nM in test [9].
Take `Nc1ncnc2c1c(-c1c[nH]cn1)cn2[C@@H]1O[C@H](CO)[C@@H](O)[C@H]1O`: the IC50 is 130 nM in test [1], 70 nM in [8], greater than 10000 nM in test [10] and 70 nM in test [11]. In addition, the GI50 is 3 nM in [2]; 2 nM in test [5]; 2 nM in test [6]; 28 nM in test [7]; 2 nM in test [9].

The values are drawn from ChEMBL document CHEMBL1811802, “Synthesis and significant cytostatic activity of 7-hetaryl-7-deazaadenosines” (J Med Chem, 2011).
